The results in this text go back to ChEMBL document CHEMBL2331234, “Novel analgesic/anti-inflammatory agents: 1,5-diarylpyrrole nitrooxyalkyl ethers and related compounds as cyclooxygenase-2 inhibiting nitric oxide donors” (J Med Chem, 2013).

Each structure is given as a SMILES string. Active and inactive are the calls of the source. The calls are words filed in the database; no cut-off is given here.

Assay [1] addresses T1, Prostaglandin G/H synthase 2 (Mus musculus, UniProt Q05769).
T1 sequence (Q05769 whole entry): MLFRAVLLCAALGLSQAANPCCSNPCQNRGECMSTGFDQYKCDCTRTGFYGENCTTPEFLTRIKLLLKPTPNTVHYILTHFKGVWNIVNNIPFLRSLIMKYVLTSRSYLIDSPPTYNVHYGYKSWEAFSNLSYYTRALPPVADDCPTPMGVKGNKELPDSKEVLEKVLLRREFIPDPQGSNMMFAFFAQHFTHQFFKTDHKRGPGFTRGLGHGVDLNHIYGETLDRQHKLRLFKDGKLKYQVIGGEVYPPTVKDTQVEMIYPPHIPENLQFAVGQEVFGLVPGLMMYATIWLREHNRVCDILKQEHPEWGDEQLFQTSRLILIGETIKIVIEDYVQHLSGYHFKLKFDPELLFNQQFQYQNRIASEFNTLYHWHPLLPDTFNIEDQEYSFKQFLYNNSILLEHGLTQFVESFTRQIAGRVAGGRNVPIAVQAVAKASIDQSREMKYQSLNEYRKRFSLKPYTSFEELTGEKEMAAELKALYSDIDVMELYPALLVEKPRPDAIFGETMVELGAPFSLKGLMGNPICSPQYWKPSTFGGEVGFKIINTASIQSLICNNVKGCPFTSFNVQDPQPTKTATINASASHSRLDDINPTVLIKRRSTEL
The assay can be described thus: Inhibition of Escherichia coli lipopolysaccharide-induced COX2 activity in mouse J774 cells assessed as decrease in PGE2 levels after 24 hrs by RIA. It is filed as cell-based. The method, boiled down: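 Adhered cells in DMEM/10% FBS were stimulated with E. coli LPS 10 µg/mL for 24 h with compound present at 0.01-10 µM. Supernatant PGE2 was measured by RIA. IC50 came from a variable-slope sigmoidal fit.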

The subject of assay [2] is Aorta. The assay can be described thus: Vasorelaxant activity in Wistar rat endothelium-removed thoracic aortic rings assessed as reduction of KCl-induced vasoconstriction treated after KCl-challenge. It is filed as functional, tissue-based. The gist of the method:
(§1)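 Thoracic aortic rings from male Wistar rats (250-350 g), endothelium removed by rubbing; removal confirmed as <10% relaxation to ACh 10 µM in KCl 30 mM-contracted rings. Rings contracted with KCl 30 mM; at plateau, 3-fold increasing compound concentrations (1 nM-10 µM) added. Isometric tension recorded. Emax given as % of KCl tone; pIC50 as -log molar concentration halving that tone. 6-10 experiments; also run with ODQ 1 µM.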

Assay [3] concerns Rattus norvegicus. Put plainly: Antiinflammatory activity in Sprague-Dawley/Wistar rat assessed as decrease in carrageenan-induced hyperalgesia at 20 mg/kg, po administered 4 hrs after carrageenan-challenge measured after 120 mins (reference value: 31.4 +/- 3.7 g). Format: functional.
The subject of the next assay is J774. Put plainly: Selectivity index, ratio of IC50 for COX1 in mouse J774 cells […]. Format: cell-based.
Assay [4] concerns Rattus norvegicus. Put plainly: Antiinflammatory activity in Sprague-Dawley/Wistar rat assessed as decrease in carrageenan-induced paw edema at 40 mg/kg, po administered 3 hrs 30 mins after carrageenan-challenge measured after 60 mins (reference value: 2.48 +/- 0.06 mL). Format: functional. Background: Carrageenan injected into the paw causes an acute inflammation.
Assay [5] concerns Rattus norvegicus. The assay can be described thus: Antiinflammatory activity in Sprague-Dawley/Wistar rat assessed as decrease in carrageenan-induced hyperalgesia at 20 mg/kg, po administered 4 hrs after carrageenan-challenge measured after 60 mins (reference value: 33.9 +/- 3.7 g). Format: functional.
The next assay has as its system Mus musculus. The assay can be described thus: Antinociceptive activity in po dosed Swiss albino mouse assessed as reduction in number of acetic acid-induced writhing counted 5 mins after acetic acid challenge counted for 10 mins. Format: functional. The following applies: read-out: MED. The gist of the method: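 Male Swiss albino mice (23-25 g) dosed orally, then given 0.6% acetic acid (10 mL/kg) ip. Stretching movements counted for 10 min, starting 5 min after the acetic acid. Control group received CMC. At least 7 mice/group; mean ± SEM, ANOVA with Fisher's PLSD.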
(In general: Writhing tests count abdominal constrictions after an irritant is injected.)

Assay [6] relates to Rattus norvegicus. Put plainly: Antiinflammatory activity in Sprague-Dawley/Wistar rat assessed as decrease in carrageenan-induced hyperalgesia at 40 mg/kg, po administered 4 hrs after carrageenan-challenge measured after 60 mins (reference value: 33.9 +/- 3.7 g). It is filed as functional.
The test system of assay [7] is Rattus norvegicus. The assay can be described thus: Antiinflammatory activity in Sprague-Dawley/Wistar rat assessed as decrease in carrageenan-induced hyperalgesia at 40 mg/kg, po administered 4 hrs after carrageenan-challenge measured after 30 mins (reference value: 34.8 +/- 3.0 g). Format: functional.
In assay [8] the test system is Rattus norvegicus. Put plainly: Antiinflammatory activity in Sprague-Dawley/Wistar rat assessed as decrease in carrageenan-induced hyperalgesia at 40 mg/kg, po administered 4 hrs after carrageenan-challenge measured after 120 mins (reference value: 31.4 +/- 3.7 g). Format: functional.
In assay [9] the test system is Aorta. The assay can be described thus: Vasorelaxant activity in Wistar rat endothelium-removed thoracic aortic rings assessed as reduction of KCl-induced vasoconstriction at 0.001 uM to 10 uM treated after KCl-challenge in presence of guanylate cyclase inhibitor 1H-[1,2,4]-oxadiazolo[4,3-a]quinoxalin-1-one. Format: functional, tissue-based. The gist of the method:
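Endothelium-denuded aortic rings from male Wistar rats (250-350 g) were preincubated with ODQ 1 µM. Rings were contracted with KCl 30 mM, then given 3-fold increasing concentrations from 1 nM to 10 µM. Emax is the % relaxation of KCl tone. pIC50 was calculated when efficacy reached 50%, from 6-10 experiments.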

Assay [10] relates to Rattus norvegicus. The assay can be described thus: Antiinflammatory activity in Sprague-Dawley/Wistar rat assessed as decrease in carrageenan-induced paw edema at 20 mg/kg, po administered 3 hrs 30 mins after carrageenan-challenge measured after 60 mins (reference value: 2.48 +/- 0.06 mL). It is filed as functional.
Assay [11] addresses T2, Prostaglandin G/H synthase 1 (Mus musculus, UniProt P22437).
T2 sequence (P22437 whole entry): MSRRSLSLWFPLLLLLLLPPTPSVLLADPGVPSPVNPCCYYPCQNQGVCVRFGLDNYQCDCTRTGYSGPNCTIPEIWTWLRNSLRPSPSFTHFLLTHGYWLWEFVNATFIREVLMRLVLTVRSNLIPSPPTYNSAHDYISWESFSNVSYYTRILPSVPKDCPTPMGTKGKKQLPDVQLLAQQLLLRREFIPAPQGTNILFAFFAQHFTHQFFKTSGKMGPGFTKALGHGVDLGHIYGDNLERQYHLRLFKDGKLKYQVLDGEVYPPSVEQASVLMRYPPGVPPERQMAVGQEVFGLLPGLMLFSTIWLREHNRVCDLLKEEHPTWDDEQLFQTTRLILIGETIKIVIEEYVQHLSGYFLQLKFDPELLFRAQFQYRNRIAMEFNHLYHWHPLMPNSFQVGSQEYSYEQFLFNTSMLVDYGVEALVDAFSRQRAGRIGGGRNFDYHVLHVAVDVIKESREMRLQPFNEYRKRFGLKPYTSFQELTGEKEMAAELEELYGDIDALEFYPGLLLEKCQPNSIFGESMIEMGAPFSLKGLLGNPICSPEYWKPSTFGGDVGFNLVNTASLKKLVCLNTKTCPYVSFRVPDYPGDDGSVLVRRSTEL
Put plainly: Inhibition of arachidonic acid-induced COX1 activity in mouse J774 cells assessed as decrease in PGE2 levels incubated for 15 mins prior to arachidonic acid-challenge measured after 30 mins by RIA. It is filed as cell-based. The method, boiled down:
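Cells were in DMEM with 10% FBS and adhered for 2 h at 37 °C. They were pretreated with compound (10 µM; 0.1-1 µM where inhibition exceeded 50%) for 15 min, then given 15 µM arachidonic acid for 30 min at 37 °C. Supernatant PGE2 was measured by RIA. Triplicate wells were used and the mean of three experiments reported. IC50 came from a variable-slope sigmoidal fit.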

Assay [12] has as its system Rattus norvegicus. The assay can be described thus: Antiinflammatory activity in Sprague-Dawley/Wistar rat assessed as decrease in carrageenan-induced hyperalgesia at 20 mg/kg, po administered 4 hrs after carrageenan-challenge measured after 30 mins (reference value: 34.8 +/- 3.0 g). Format: functional.
Assay [13] relates to Rattus norvegicus. The assay can be described thus: Antiinflammatory activity in Sprague-Dawley/Wistar osteoarthritis model rat assessed as decrease in monoiodoacetate-induced hyperalgesia at 20 mg/kg, po bid for 14 days administered from day of monoiodoacetate-challenge […] post by paw pressure test (reference value: 32.6 +/- 2.9 g). Format: functional.
Assay [14] concerns Aorta. The assay can be described thus: Vasorelaxant activity in Wistar rat endothelium-removed thoracic aortic rings assessed as reduction of KCl-induced vasoconstriction at 0.001 uM to 10 uM treated after KCl-challenge relative to control. It is filed as functional. The method, boiled down: as §1
The subject of assay [15] is Rattus norvegicus. Put plainly: Antiinflammatory activity in Sprague-Dawley/Wistar osteoarthritis model rat assessed as decrease in monoiodoacetate-induced hyperalgesia at 20 mg/kg, po bid for 14 days administered from day of monoiodoacetate-challenge followed by additional compound treatment after 30 mins […] by paw pressure test (reference value: 30.4 +/- 3.1 g). Format: functional.

The target in assay [16] is Prostaglandin G/H synthase 1 (Homo sapiens, UniProt P23219). The assay can be described thus: Inhibition of COX1 in human whole blood assessed as reduction in TXB2 generation. The method, boiled down:
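Clotting assay in whole blood from three healthy volunteers with no NSAID for 2 weeks. Compounds in DMSO were added at 0.1-300 µM final. Blood clotted in glass tubes at 37 °C for 1 h. Serum TXB2 was measured by RIA as a reflection of platelet COX-1 activity driven by endogenous thrombin.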

A short description of assay [17]: (§2) Inhibition of interleukin 1 beta-induced glycosaminoglycan release in bovine articular cartilage of metacarpophalangeal joints of feet treated 48 hrs after interleukin 1beta-challenge by DMB colorimetric assay. It is filed as functional, Bos taurus. The method, boiled down:
(§3)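 Bovine metacarpophalangeal cartilage slices (about 100 mg per well) were cultured in serum-free DMEM at 37 °C, 5% CO2, with medium changed on days 1 and 2. On day 3 the slices were challenged with IL-1β 30 ng/mL plus compound for 48 h. GAG release was measured by the DMB (Farndale) assay and expressed as % of IL-1β alone, n = 3. EC50 is given with 95% CI.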

A further assay is filed under the species Bos taurus. Described as §2. It is filed as functional. The gist of the method:
as §3

Assay [18] deals with T3, Prostaglandin G/H synthase 2 (Homo sapiens) (UniProt P35354).
T3 sequence (whole entry): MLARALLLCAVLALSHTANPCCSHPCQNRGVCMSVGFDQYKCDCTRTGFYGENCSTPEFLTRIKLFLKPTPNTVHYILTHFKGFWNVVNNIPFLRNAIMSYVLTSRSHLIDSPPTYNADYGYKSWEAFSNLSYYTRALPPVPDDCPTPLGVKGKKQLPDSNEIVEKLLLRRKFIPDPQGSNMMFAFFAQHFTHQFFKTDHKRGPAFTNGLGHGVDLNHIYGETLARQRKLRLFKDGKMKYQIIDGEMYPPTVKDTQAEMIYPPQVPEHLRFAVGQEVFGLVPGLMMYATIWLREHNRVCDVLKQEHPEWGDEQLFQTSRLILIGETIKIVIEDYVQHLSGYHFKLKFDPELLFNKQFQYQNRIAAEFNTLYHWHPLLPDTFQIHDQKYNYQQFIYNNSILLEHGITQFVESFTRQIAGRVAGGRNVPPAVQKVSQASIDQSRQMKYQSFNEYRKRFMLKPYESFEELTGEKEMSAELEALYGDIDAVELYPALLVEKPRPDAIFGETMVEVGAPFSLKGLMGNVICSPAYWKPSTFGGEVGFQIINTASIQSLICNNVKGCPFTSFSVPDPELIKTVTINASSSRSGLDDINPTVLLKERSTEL
The assay can be described thus: Inhibition of COX2 in human whole blood assessed as reduction in LPS-induced PGE2 generation pre-treated prior to LPS-challenge. The method, boiled down: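 Heparinized whole blood came from three healthy volunteers pretreated with aspirin 300 mg 48 h before sampling to suppress platelet COX-1. Compounds in DMSO were added at 0.1-300 µM final. Blood was incubated with LPS 10 µg/mL for 24 h at 37 °C. Plasma PGE2 was measured by RIA.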

Sequence of Prostaglandin G/H synthase 1 (Homo sapiens, UniProt P23219) (P23219 whole entry): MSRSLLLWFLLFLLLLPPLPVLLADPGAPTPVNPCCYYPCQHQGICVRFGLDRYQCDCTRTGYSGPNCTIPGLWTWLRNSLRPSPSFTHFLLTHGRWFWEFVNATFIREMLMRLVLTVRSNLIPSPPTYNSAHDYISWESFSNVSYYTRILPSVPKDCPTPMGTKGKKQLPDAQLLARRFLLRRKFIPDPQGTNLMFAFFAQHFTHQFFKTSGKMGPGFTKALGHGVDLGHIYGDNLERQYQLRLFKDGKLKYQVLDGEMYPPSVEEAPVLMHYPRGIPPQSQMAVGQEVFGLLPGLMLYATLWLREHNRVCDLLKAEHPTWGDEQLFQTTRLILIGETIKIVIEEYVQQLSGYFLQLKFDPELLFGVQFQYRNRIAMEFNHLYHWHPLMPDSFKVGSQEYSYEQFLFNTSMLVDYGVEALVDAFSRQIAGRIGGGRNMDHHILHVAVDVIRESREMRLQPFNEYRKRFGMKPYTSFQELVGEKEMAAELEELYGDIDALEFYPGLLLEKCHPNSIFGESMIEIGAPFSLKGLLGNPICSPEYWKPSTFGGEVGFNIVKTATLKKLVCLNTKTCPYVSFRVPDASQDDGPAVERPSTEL

Usually IC50 stands for the point on the concentration scale where inhibition reaches its midpoint. Consider `Cc1c(CCOCCO[N+](=O)[O-])cc(-c2ccc(S(C)(=O)=O)cc2)n1-c1cccc(F)c1`, for which the IC50 is 0.027 µM in [1], 4.79 µM in the assay with Aorta [2] and over 10 µM in [11]. Moreover, the pIC50 entry in the assay with Aorta [2] was “Dose-dependent effect”. The Activity in the assay with Rattus norvegicus [3] was 35.2 g; in the assay with Rattus norvegicus [4], 2.08 mL; with Rattus norvegicus [5] it was 40.7 g; in the assay with Rattus norvegicus [6], 41 g; with Rattus norvegicus [7] it was 47.3 g; in the assay on Rattus norvegicus [8], 34.3 g. The Activity turned out to be 2.16 mL with Rattus norvegicus [10] and 43.9 g with Rattus norvegicus [12]. Moreover, the Ratio IC50 in the assay on J774 was over 357. Also, the minimal effective dose with Mus musculus is 40 mg/kg. In the assay with Aorta [9], the outcome was inactive.

A word on the IC80: it is the point of the concentration-response curve where the effect stands at 80%. Regarding `Cc1c(CCOCCO)cc(-c2ccc(S(C)(=O)=O)cc2)n1-c1ccc(F)cc1`, the Activity with Rattus norvegicus [13] was 49.7 g; in the assay on Rattus norvegicus [15] it was 51.2 g; in the assay with Rattus norvegicus [3], 38.3 g; in the assay with Rattus norvegicus [4] it was 1.95 mL; with Rattus norvegicus [5], 38.7 g; in the assay with Rattus norvegicus [6], 58.3 g. Also, the Activity in the assay on Rattus norvegicus [7] turned out to be 57.2 g; in the assay with Rattus norvegicus [8], 47.6 g; in the assay with Rattus norvegicus [10] it was 2.01 mL; in the assay on Rattus norvegicus [12], 46.8 g. For the same compound, the Emax entry in the assay on Aorta [14] is “inactive”. The IC50 in [16] was 20 µM; in assay [17] it was 33 µM; in [11] it was over 10 µM. Besides, the results for the IC80 in assay [16] and in assay [18] were 37.1 µM and 2.31 µM, respectively. In addition, the inhibition entry (in assay [16]; in the assay filed under Bos taurus; in assay [18]) was “Dose-dependent effect” each time. In addition, the minimal effective dose with Mus musculus worked out at 40 mg/kg.
